In the library only some 2.2% were active in any assay of this set; here they are far more common.
MCL1 BIM primary = inhibitors of human MCL1 binding to BIM-BH3 peptide; Q07820; GST-MCL1 / FITC-Bim-BH3 fluorescence polarization; inhibition, % at 10.9 µM; 0.68% of 320,000 active; AID 2057;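 active = inhibition above the mean inhibition of all tested compounds plus 3 SD, set per campaign, cut at about 40% in these data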;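 note: 0% = DMSO wells and 100% = unlabeled Bim-BH3 peptide control; higher means more loss of mP so more displacement of Bim peptide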
Mcl1-Bid inh = Mcl-1/Bid interaction inhibition; Q07820; TR-FRET Mcl-1/Bid-Dy647 peptide binding, 1536-well; inhibition, % at 21.7 µM; 0.97% of 220,000 active;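 active = compounds that cut the binding signal by more than half at the single screening dose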;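 note: His-tagged Mcl-1 with europium anti-His antibody binding Bid BH3 peptide; 0% = Mcl-1 plus peptide wells and 100% = peptide-only wells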
Mcl-1 Bim block = disrupts Bim peptide binding to human Mcl-1; Bead-based flow cytometry, Bim peptide-Mcl-1 binding; 0.1% of 190,000 active; inhibition, % at 10 µM; Q07820; in the data active = inhibition above about 40%;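 note: 0% = no compound tracer wells and 100% = peptide blocker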
Mcl1 Noxa PPI = disrupts binding of human Mcl-1 to Noxa peptide | TR-FRET Mcl-1/Noxa peptide binding, 2 h | AID 1022 | inhibition, % at 21.7 µM | 1.5% of 220,000 active | Q07820;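 active = compounds that cut the protein-peptide binding signal by more than 50% relative to plate controls in a single-dose test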;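 note: His-tagged Mcl-1 with rhodamine Noxa BH3 peptide and terbium anti-His antibody; 0% = Mcl-1 plus Noxa peptide wells and 100% = peptide-only wells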
EBV gp42 inh = EBV gp42 inhibition; Fluorescence polarization binding assay, mP read-out; inhibition, % (tested at 21.74 µM); 0.42% of 220,000 active; in the data active = inhibition above about 50%
Target sequence (Q1HVG2 whole entry, looked up): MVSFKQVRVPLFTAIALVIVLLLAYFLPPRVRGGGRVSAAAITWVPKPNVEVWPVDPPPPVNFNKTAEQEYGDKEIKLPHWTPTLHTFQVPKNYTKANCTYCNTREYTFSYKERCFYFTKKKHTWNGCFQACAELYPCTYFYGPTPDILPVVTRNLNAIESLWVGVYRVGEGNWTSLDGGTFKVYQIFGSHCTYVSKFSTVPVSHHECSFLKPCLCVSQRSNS
RBBP9 inh = inhibitors of human serine hydrolase RBBP9. O75884. recombinant RBBP9, FP-Rh probe fluorescence polarization. inhibition, % at 7.94 µM. 0.2% of 220,000 active. AID 1515;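 active = inhibition above the campaign mean of all tested compounds plus 3 SD, cut at about 14% in these data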;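 note: plate controls were DMSO wells with RBBP9 for no effect and wells lacking RBBP9 protein for full effect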
Target sequence (O75884 whole entry, looked up): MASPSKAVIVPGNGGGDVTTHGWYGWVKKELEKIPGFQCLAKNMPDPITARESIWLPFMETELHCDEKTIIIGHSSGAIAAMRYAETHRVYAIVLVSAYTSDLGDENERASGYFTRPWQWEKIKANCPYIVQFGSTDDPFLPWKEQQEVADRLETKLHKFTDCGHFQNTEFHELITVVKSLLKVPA
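Test system – recombinant human RBBP9 · Input – RBBP9 2.5 µM in dispensing solution, pre-mixing · Medium – Tris buffer pH 8.0, NaCl, Pluronic · Schedule – preincubation 30 min plus labeling 45 min at 25 °C · Measured by – fluorescence polarization · Measure – % inhibition · Controls – DMSO and no-protein wells · Replicates – one well per compound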
* = called active by the depositor; . = no result given.

SMILES	MCL1 BIM primary	Mcl1-Bid inh	Mcl-1 Bim block	Mcl1 Noxa PPI	EBV gp42 inh	RBBP9 inh
O=C1CC(N2CCSCC2)C(=O)N1c1ccc(F)cc1 (configuration not stated)	2	-14	.	5	5	-4
COc1ccc(C(=O)NC(CO)c2nnc(SCc3ccc(Cl)c(Cl)c3)n2C)cc1 (configuration not stated)	3	-3	41*	0	-17	-11
CCOc1cc(/C=N/NC(=O)c2ccncc2)ccc1OC(=O)c1ccccc1	0	.	.	.	.	.
O=C(O)c1ccccc1N/N=C/c1cc(Br)cc(Br)c1O	15	20	.	83*	22	-6
S=c1nccc(-c2ccc(Cl)cc2)[nH]1	3	-74	.	9	-4	-1
CC(=O)c1c(N2CCOCC2)nc2ccc(Cl)cc2c1-c1ccccc1	3	-12	.	1	11	0
COc1ccc(NC(=O)CC2C(=O)Nc3ccccc3N2CC(=O)N2CCCC2)cc1 (configuration not stated)	1	.	.	.	.	.
CC1(C)CC(=O)C2=C(C1)Nc1ccccc1NC2c1cc(Cl)ccc1O (configuration not stated)	0	.	.	.	.	.
COc1ccc(/C=N/NC(=O)c2ccc(NC(=O)c3cccc([N+](=O)[O-])c3)cc2)c(OC)c1	10	28	0	67*	0	5
COc1cccc(/C=N/Nc2ncnc3c2[nH]c2ccc(C)cc23)c1OC	5	35	.	100*	13	5
Cc1c(Cc2ccccc2)sc(NC(=O)/C=C/c2cccc3ccccc23)c1C(N)=O	-5	-45	-5	59*	-54	-10
C#CCOCCOCCOCCNc1nc(N2CCN(C(=O)[C@H](CCCCN)n3cc(CCCC)nn3)CC2)nc(N2CCN(C(=O)[C@H](Cc3ccc(O)cc3)n3cc(CCO)nn3)CC2)n1	15	57*	-1	45	3	2
N=C1C(=O)OCC1c1ccccc1NC(=O)c1ccccc1 (configuration not stated)	9	-9	-5	3	4	-7
Cc1ccc(Nc2nc3ccccc3s2)c(C)c1	1	-2	0	26	-3	7
CC(C)CN(C(=O)c1cccc(S(=O)(=O)N2CCN(C)CC2)c1)C1CCS(=O)(=O)C1 (configuration not stated)	-13	.	.	.	.	.
CC(C)NC(=O)CN1C(=O)c2cccc3cccc1c23	16	.	.	.	.	.
O=c1cc2c(=O)oc3cc(O)c(O)oc3c2c(O)c1O	.	-158	.	89*	-12	-1
COc1ccc(C(=S)N2CCCCCC2)cc1	18	-6	41*	15	-16	3
CSc1ccc(/C=N/N2CCN(Cc3ccccc3)CC2)cc1	-10	-49	-1	-10	-24	-1
CC(C)(O)C(=O)N=Nc1c(O)[nH]c2ccccc12	-2	5	-5	-11	-7	-1
COc1ccc2nc(NC(=O)c3cccc(-c4cc5ccccc5oc4=O)c3)sc2c1	-14	87*	-2	54*	-1	-4
CCN(CC(=O)Nc1ccc(C)c(F)c1)CC(=O)NC(C)(C)C	-1	0	-6	-19	-3	10
Cc1ccc(C)c2nc3sc(C(=O)N4CCCc5ccccc54)c(N)c3cc12	-18	-33	0	41	142*	-2
COc1ccc(S(=O)(=O)Nc2c(C)nc3nc[nH]n3c2=O)cc1	0	66*	-4	7	-11	-2
O=C1CSC(=S)N1c1ccc(F)cc1	7	.	.	.	.	.
CC1CN(Cc2ccccc2Cl)CC(C)O1 (configuration not stated)	-4	51*	-3	33	-2	-5
COc1ccc(NC(=O)COC(=O)CCc2ccccc2)c(OC)c1	-1	.	.	.	.	.
CCNc1nc(NCC)nc(C(=O)NN)n1	0	-18	-13	75*	-8	8
COc1ccc(/C=N/n2c(-c3n[nH]c4c3CCC4)n[nH]c2=S)cc1OC	-21	-79	-6	65*	-11	-1
COc1ccc(NC(=O)COC(=O)c2ccccc2SCC(=O)N2CCCC2)cc1	8	.	.	.	.	.

Screening data from PubChem BioAssay.
